Test results taken from ChEMBL document CHEMBL4229368, “N,N'-disubstituted cinnamamide derivatives potentiate ciprofloxacin activity against overexpressing NorA efflux pump Staphylococcus aureus 1199B strains” (Eur J Med Chem, 2018).

Experiments:
Staphylococcus aureus [1] = experiment: Potentiation of ciprofloxacin-induced antibacterial activity against wild type Staphylococcus aureus SA1199 assessed as fold reduction in ciprofloxacin MIC at 25.3 uM after 18 to 24 hrs by broth microdilution method; type: functional
Procedure, shortened: (§1)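 Ciprofloxacin MIC by CLSI/CASFM broth microdilution in Mueller-Hinton II, two-fold serial dilutions, inoculum 5.10⁵ CFU/mL, 37 °C for 18-24 h. MIC is the lowest concentration with no visible growth. Test agent co-administered at a fixed final concentration without antibacterial activity (10 or 30 µg/mL, or 1/4 MIC where intrinsically active). Result is fold reduction of ciprofloxacin MIC. At least three independent experiments.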

Staphylococcus aureus [2] = experiment: Growth inhibition of wild type Staphylococcus aureus SA1199 assessed as non-toxic concentration after 18 to 24 hrs by broth microdilution method; type: organism-based; conditions: pooled result: one value given for 2 cell lines, strains, targets or settings, read-out: Activity
Staphylococcus aureus [3] = experiment: Bactericidal activity against wild type Staphylococcus aureus SA1199 at 10 ug/ml after 18 to 24 hrs by broth microdilution method; type: ADME, organism-based
[4] = Cytotoxicity against human MRC5 cells assessed as reduction in cell viability after 72 hrs by MTT assay; type: cell-based
Procedure, shortened: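 MRC5 human lung fibroblasts plated in triplicate at 6000 cells/well in MEM with 10% FBS and incubated overnight at 37 °C, 5% CO2. Compound or DMSO vehicle applied for 72 h, then MTT 1 mg/mL added for 3 h at 37 °C. Formazan dissolved in 0.01 M HCl in isopropanol for 15 min. A570 read minus A690; GI50 as mean SD of ≥3 independent experiments.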

[5] = biological target: T1, Quinolone resistance protein NorA (Staphylococcus aureus) (UniProt P0A0J7); experiment: Inhibition of NorA in Staphylococcus aureus SA1199B assessed as potentiation of ciprofloxacin-induced antibacterial activity by measuring fold reduction in ciprofloxacin MIC at 25.3 uM after 18 to 24 hrs by broth microdilution method; procedure, shortened: as §1
T1 sequence (whole entry): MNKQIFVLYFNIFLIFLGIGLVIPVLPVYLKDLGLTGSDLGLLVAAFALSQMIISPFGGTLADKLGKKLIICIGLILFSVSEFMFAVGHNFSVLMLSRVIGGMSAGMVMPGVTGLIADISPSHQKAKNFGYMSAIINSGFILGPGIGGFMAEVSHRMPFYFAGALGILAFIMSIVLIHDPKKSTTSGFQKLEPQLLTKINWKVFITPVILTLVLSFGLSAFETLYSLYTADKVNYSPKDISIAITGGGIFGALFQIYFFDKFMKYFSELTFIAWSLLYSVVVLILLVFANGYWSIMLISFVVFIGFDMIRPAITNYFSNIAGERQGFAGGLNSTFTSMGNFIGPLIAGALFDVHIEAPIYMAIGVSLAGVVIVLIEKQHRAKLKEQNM

Staphylococcus aureus [6] = experiment: Potentiation of ciprofloxacin-induced antibacterial activity against wild type Staphylococcus aureus SA1199 assessed as fold reduction in ciprofloxacin MIC at 73 uM after 18 to 24 hrs by broth microdilution method; type: functional; procedure, shortened: as §1
Staphylococcus aureus [7] = experiment: Bactericidal activity against wild type Staphylococcus aureus SA1199 at 30 ug/ml after 18 to 24 hrs by broth microdilution method; type: ADME, organism-based; conditions: in vitro
[8] = biological target: T1, Quinolone resistance protein NorA (Staphylococcus aureus); experiment: Inhibition of NorA in Staphylococcus aureus SA1199B assessed as potentiation of ciprofloxacin-induced antibacterial activity by measuring fold reduction in ciprofloxacin MIC at 73 uM after 18 to 24 hrs by broth microdilution method; procedure, shortened: as §1
Staphylococcus aureus [9] = experiment: Potentiation of ciprofloxacin-induced antibacterial activity against wild type Staphylococcus aureus SA1199 assessed as fold reduction in ciprofloxacin MIC at 32.9 uM after 18 to 24 hrs by broth microdilution method; type: functional
[10] = biological target: T1, Quinolone resistance protein NorA (Staphylococcus aureus); experiment: Inhibition of NorA in Staphylococcus aureus SA1199B assessed as potentiation of ciprofloxacin-induced antibacterial activity by measuring fold reduction in ciprofloxacin MIC at 21 uM after 18 to 24 hrs by broth microdilution method; procedure, shortened: as §1
Staphylococcus aureus [11] = experiment: Potentiation of ciprofloxacin-induced antibacterial activity against wild type Staphylococcus aureus SA1199 assessed as fold reduction in ciprofloxacin MIC at 21 uM after 18 to 24 hrs by broth microdilution method; type: functional; procedure, shortened: as §1
[12] = biological target: T1, Quinolone resistance protein NorA (Staphylococcus aureus); experiment: Inhibition of NorA in Staphylococcus aureus SA1199B assessed as potentiation of ciprofloxacin-induced antibacterial activity by measuring fold reduction in ciprofloxacin MIC at 19.1 uM after 18 to 24 hrs by broth microdilution method; procedure, shortened: as §1
[13] = biological target: T1, Quinolone resistance protein NorA (Staphylococcus aureus); experiment: Potency index, ratio of compound effect to reserpine effect for inhibition of NorA in Staphylococcus aureus SA1199B assessed as potentiation of ciprofloxacin-induced antibacterial activity by measuring fold reduction in ciprofloxacin MIC
Staphylococcus aureus [14] = experiment: Potentiation of ciprofloxacin-induced antibacterial activity against wild type Staphylococcus aureus SA1199 assessed as fold reduction in ciprofloxacin MIC at 19.1 uM after 18 to 24 hrs by broth microdilution method; type: functional; procedure, shortened: as §1
Staphylococcus aureus [15] = experiment: Potentiation of ciprofloxacin-induced antibacterial activity against wild type Staphylococcus aureus SA1199 assessed as fold reduction in ciprofloxacin MIC at 20.6 uM after 18 to 24 hrs by broth microdilution method; type: functional; procedure, shortened: as §1
[16] = biological target: T1, Quinolone resistance protein NorA (Staphylococcus aureus); experiment: Inhibition of NorA in Staphylococcus aureus SA1199B assessed as potentiation of ciprofloxacin-induced antibacterial activity by measuring fold reduction in ciprofloxacin MIC at 20.6 uM after 18 to 24 hrs by broth microdilution method; procedure, shortened: as §1
[17] = biological target: T1, Quinolone resistance protein NorA (Staphylococcus aureus); experiment: Inhibition of NorA in Staphylococcus aureus SA1199B assessed as potentiation of ciprofloxacin-induced antibacterial activity by measuring fold reduction in ciprofloxacin MIC at 81.3 uM after 18 to 24 hrs by broth microdilution method; procedure, shortened: as §1
Staphylococcus aureus [18] = experiment: Potentiation of ciprofloxacin-induced antibacterial activity against wild type Staphylococcus aureus SA1199 assessed as fold reduction in ciprofloxacin MIC at 81.3 uM after 18 to 24 hrs by broth microdilution method; type: functional; procedure, shortened: as §1
[19] = biological target: T1, Quinolone resistance protein NorA (Staphylococcus aureus); experiment: Inhibition of NorA in Staphylococcus aureus SA1199B assessed as potentiation of ciprofloxacin-induced antibacterial activity by measuring fold reduction in ciprofloxacin MIC at 23 uM after 18 to 24 hrs by broth microdilution method; procedure, shortened: as §1
Staphylococcus aureus [20] = experiment: Potentiation of ciprofloxacin-induced antibacterial activity against wild type Staphylococcus aureus SA1199 assessed as fold reduction in ciprofloxacin MIC at 23 uM after 18 to 24 hrs by broth microdilution method; type: functional; procedure, shortened: as §1
[21] = biological target: T1, Quinolone resistance protein NorA (Staphylococcus aureus); experiment: Inhibition of NorA in Staphylococcus aureus SA1199B assessed as potentiation of ciprofloxacin-induced antibacterial activity by measuring fold reduction in ciprofloxacin MIC at 80.6 uM after 18 to 24 hrs by broth microdilution method; procedure, shortened: as §1
Staphylococcus aureus [22] = experiment: Potentiation of ciprofloxacin-induced antibacterial activity against wild type Staphylococcus aureus SA1199 assessed as fold reduction in ciprofloxacin MIC at 80.6 uM after 18 to 24 hrs by broth microdilution method; type: functional; procedure, shortened: as §1
Staphylococcus aureus [23] = experiment: Potentiation of ciprofloxacin-induced antibacterial activity against wild type Staphylococcus aureus SA1199 assessed as fold reduction in ciprofloxacin MIC at 22.9 uM after 18 to 24 hrs by broth microdilution method; type: functional; procedure, shortened: as §1
[24] = biological target: T1, Quinolone resistance protein NorA (Staphylococcus aureus); experiment: Inhibition of NorA in Staphylococcus aureus SA1199B assessed as potentiation of ciprofloxacin-induced antibacterial activity by measuring fold reduction in ciprofloxacin MIC at 22.9 uM after 18 to 24 hrs by broth microdilution method; procedure, shortened: as §1
Staphylococcus aureus [25] = experiment: Growth inhibition of Staphylococcus aureus SA1199B over-expressing NorA at 3.9 ug/ml after 18 to 24 hrs by broth microdilution method; type: organism-based
Staphylococcus aureus [26] = experiment: Potentiation of ciprofloxacin-induced antibacterial activity against wild type Staphylococcus aureus SA1199 assessed as fold reduction in ciprofloxacin MIC at 8.5 uM after 18 to 24 hrs by broth microdilution method; type: functional; procedure, shortened: as §1
[27] = biological target: T1, Quinolone resistance protein NorA (Staphylococcus aureus); experiment: Inhibition of NorA in Staphylococcus aureus SA1199B assessed as potentiation of ciprofloxacin-induced antibacterial activity by measuring fold reduction in ciprofloxacin MIC at 8.5 uM after 18 to 24 hrs by broth microdilution method; procedure, shortened: as §1
Staphylococcus aureus [28] = experiment: Growth inhibition of wild type Staphylococcus aureus SA1199 after 18 to 24 hrs by broth microdilution method; type: organism-based
Staphylococcus aureus [29] = experiment: Growth inhibition of wild type Staphylococcus aureus SA1199 at 3.9 ug/ml after 18 to 24 hrs by broth microdilution method; type: organism-based
Staphylococcus aureus [30] = experiment: Potentiation of ciprofloxacin-induced antibacterial activity against wild type Staphylococcus aureus SA1199 assessed as fold reduction in ciprofloxacin MIC at 90.9 uM after 18 to 24 hrs by broth microdilution method; type: functional; procedure, shortened: as §1
[31] = biological target: T1, Quinolone resistance protein NorA (Staphylococcus aureus); experiment: Inhibition of NorA in Staphylococcus aureus SA1199B assessed as potentiation of ciprofloxacin-induced antibacterial activity by measuring fold reduction in ciprofloxacin MIC at 90.9 uM after 18 to 24 hrs by broth microdilution method; procedure, shortened: as §1
Staphylococcus aureus [32] = experiment: Growth inhibition of Staphylococcus aureus SA1199B over-expressing NorA at 15.6 ug/ml after 18 to 24 hrs by broth microdilution method; type: organism-based
[33] = biological target: T1, Quinolone resistance protein NorA (Staphylococcus aureus); experiment: Inhibition of NorA in Staphylococcus aureus SA1199B assessed as potentiation of ciprofloxacin-induced antibacterial activity by measuring fold reduction in ciprofloxacin MIC at 37.1 uM after 18 to 24 hrs by broth microdilution method; procedure, shortened: as §1
Staphylococcus aureus [34] = experiment: Potentiation of ciprofloxacin-induced antibacterial activity against wild type Staphylococcus aureus SA1199 assessed as fold reduction in ciprofloxacin MIC at 37.1 uM after 18 to 24 hrs by broth microdilution method; type: functional; procedure, shortened: as §1

Structure (SMILES)	MNTC (Staphylococcus aureus [2])	Activity (Staphylococcus aureus [3])	GI50 at 72 h [4]	Activity (Staphylococcus aureus [7])	also measured
CC(C)(C)OC(=O)NCCN(CCc1ccccc1)C(=O)/C=C/c1ccccc1	25.3 µM	Non-Toxic	54.7 µM	–	fold change (FC) (Staphylococcus aureus [1]): 1; fold change (FC) [5]: 2
CC(C)[C@H](N)CN(CCc1c[nH]c2ccccc12)C(=O)/C=C/c1ccccc1.Cl	73 µM	–	25.3 µM	Non-Toxic	fold change (FC) (Staphylococcus aureus [6]): 2 - 4; fold change (FC) [8]: 4
COC(=O)[C@H]1[C@H]2C[C@@H]3c4[nH]c5cc(OC)ccc5c4CCN3C[C@H]2C[C@@H](OC(=O)c2cc(OC)c(OC)c(OC)c2)[C@@H]1OC [RESERPINE]	32.9 µM	–	14.7 µM	–	fold change (FC) (Staphylococcus aureus [9]): 2
CC(C)[C@@H](CN(CCc1c[nH]c2ccccc12)C(=O)/C=C/c1ccccc1)NC(=O)OC(C)(C)C	21 µM	Non-Toxic	43.7 µM	–	fold change (FC) [10]: 4; fold change (FC) (Staphylococcus aureus [11]): 1 - 2
CC(C)(C)OC(=O)N[C@@H](Cc1ccccc1)CN(CCc1c[nH]c2ccccc12)C(=O)/C=C/c1ccccc1	19.1 µM	Non-Toxic	70 µM	–	fold change (FC) [12]: 4 to 8; Ratio [13]: 2; fold change (FC) (Staphylococcus aureus [14]): 1 - 2
CC(C)(C)OC(=O)N[C@@H](Cc1ccccc1)CN(CCc1ccccc1)C(=O)/C=C/c1ccccc1	20.6 µM	Non-Toxic	17.3 µM	–	fold change (FC) (Staphylococcus aureus [15]): 1; fold change (FC) [16]: 1 to 2
Cl.NCCN(CCc1c[nH]c2ccccc12)C(=O)/C=C/c1ccccc1	81.3 µM	–	20.7 µM	Non-Toxic	fold change (FC) [17]: 2; fold change (FC) (Staphylococcus aureus [18]): 2
CC(C)(C)OC(=O)NCCN(CCc1c[nH]c2ccccc12)C(=O)/C=C/c1ccccc1	23 µM	Non-Toxic	35.3 µM	–	fold change (FC) [19]: 4; fold change (FC) (Staphylococcus aureus [20]): 2
CC(C)[C@H](N)CN(CCc1ccccc1)C(=O)/C=C/c1ccccc1.Cl	80.6 µM	–	52.4 µM	Non-Toxic	fold change (FC) [21]: 2; fold change (FC) (Staphylococcus aureus [22]): 1 - 2
CC(C)[C@@H](CN(CCc1ccccc1)C(=O)/C=C/c1ccccc1)NC(=O)OC(C)(C)C	22.9 µM	Non-Toxic	40.7 µM	–	fold change (FC) (Staphylococcus aureus [23]): 1 - 2; fold change (FC) [24]: 2
Cl.N[C@@H](Cc1ccccc1)CN(CCc1c[nH]c2ccccc12)C(=O)/C=C/c1ccccc1	8.5 µM	–	6.33 µM	–	growth inhibition (GI) (Staphylococcus aureus [25]): Toxic; fold change (FC) (Staphylococcus aureus [26]): 2; fold change (FC) [27]: 2; MIC (Staphylococcus aureus [28]): 15.7 µg/mL; growth inhibition (GI) (Staphylococcus aureus [29]): Toxic
Cl.NCCN(CCc1ccccc1)C(=O)/C=C/c1ccccc1	90.9 µM	–	73.3 µM	Non-Toxic	fold change (FC) (Staphylococcus aureus [30]): 1 - 2; fold change (FC) [31]: 1
Cl.N[C@@H](Cc1ccccc1)CN(CCc1ccccc1)C(=O)/C=C/c1ccccc1	37.1 µM	–	6.5 µM	–	growth inhibition (GI) (Staphylococcus aureus [32]): Toxic; fold change (FC) [33]: 2; MIC (Staphylococcus aureus [28]): 62.5 µg/mL; fold change (FC) (Staphylococcus aureus [34]): 2 - 4
